Source: ChEMBL document CHEMBL1649314, “Experimental murine scedosporiosis: histopathology and azole treatment” (2010)
≈ marks a conversion by molar mass, not a printed value. Calls of active or inactive are those of the source. The calls are words filed in the database; no cut-off is given here.

What was measured:
Scedosporium apiospermum [1] = experiment: Antifungal activity against Scedosporium apiospermum CBS 117407 infected in immunosuppressed OF1 mouse assessed as reduction in kidney fungal burden at 1.5 mg/kg/day, ip administered 24 hrs postinfection for 10 days measured after 20 days; type: functional, organism-based
Scedosporium boydii [2] = experiment: Antifungal activity against Scedosporium boydii FMR 6694 infected in immunosuppressed OF1 mouse assessed as reduction in kidney fungal burden at 1.5 mg/kg/day, ip administered 24 hrs postinfection for 10 days measured after 20 days; type: functional, organism-based
Scedosporium boydii [3] = experiment: Antifungal activity against Scedosporium boydii FMR 6694 infected in immunosuppressed OF1 mouse assessed as prolonged survival of mouse of mouse at 1.5 mg/kg/day, ip administered 24 hrs postinfection for 10 days measured after 20 days; type: functional, organism-based
Summary of the method: (§1)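 Male OF1 mice immunosuppressed 1 day before infection with cyclophosphamide 200 mg/kg i.p. plus 5-fluorouracil 150 mg/kg i.v. Infection: 1 × 10^4 CFU of PDA-grown conidia in 0.2 ml saline via lateral tail vein. Treatment 1.5 mg/kg/day i.p., started 24 h post-challenge, given for 10 days; 10 mice/group; checked daily to day 20. Kaplan-Meier mean survival, log rank test.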

[4] = Antifungal activity against Scedosporium aurantiacum IHEM 15458 by broth dilution method; type: functional
Scedosporium boydii [5] = experiment: Antifungal activity against Scedosporium boydii FMR 8627 by broth dilution method; type: functional
Scedosporium apiospermum [6] = experiment: Antifungal activity against Scedosporium apiospermum CBS 117407 by broth dilution method; type: functional
[7] = Antifungal activity against Scedosporium aurantiacum CBS 116910 infected in immunosuppressed OF1 mouse assessed as prolonged survival of mouse at 1.5 mg/kg/day, ip administered 24 hrs postinfection for 10 days measured after 20 days; type: functional, organism-based; summary of the method: as §1
Scedosporium boydii [8] = experiment: Antifungal activity against Scedosporium boydii FMR 8627 infected in immunosuppressed OF1 mouse assessed as prolonged survival of mouse at 1.5 mg/kg/day, ip administered 24 hrs postinfection for 10 days measured after 20 days; type: functional, organism-based; summary of the method: as §1
Scedosporium aurantiacum [9] = experiment: Antifungal activity against Scedosporium aurantiacum CBS 116910 infected in immunosuppressed OF1 mouse assessed as reduction in kidney fungal burden at 1.5 mg/kg/day, ip administered 24 hrs postinfection for 10 days measured after 20 days; type: functional, organism-based
[10] = Antifungal activity against Scedosporium aurantiacum IHEM 15458 infected in immunosuppressed OF1 mouse assessed as prolonged survival of mouse at 1.5 mg/kg/day, ip administered 24 hrs postinfection for 10 days measured after 20 days; type: functional, organism-based; summary of the method: as §1
Scedosporium boydii [11] = experiment: Antifungal activity against Scedosporium boydii FMR 8627 infected in immunosuppressed OF1 mouse assessed as reduction in kidney fungal burden at 1.5 mg/kg/day, ip administered 24 hrs postinfection for 10 days measured after 20 days; type: functional, organism-based
[12] = Antifungal activity against Scedosporium aurantiacum CBS 116910 by broth dilution method; type: functional
Scedosporium apiospermum [13] = experiment: Antifungal activity against Scedosporium apiospermum IHEM 14464 infected in immunosuppressed OF1 mouse assessed as reduction in kidney fungal burden at 1.5 mg/kg/day, ip administered 24 hrs postinfection for 10 days measured after 20 days; type: functional, organism-based
Scedosporium apiospermum [14] = experiment: Antifungal activity against Scedosporium apiospermum IHEM 14464 infected in immunosuppressed OF1 mouse assessed as prolonged survival of mouse at 1.5 mg/kg/day, ip administered 24 hrs postinfection for 10 days measured after 20 days; type: functional, organism-based; summary of the method: as §1
Scedosporium aurantiacum [15] = experiment: Antifungal activity against Scedosporium aurantiacum IHEM 15458 infected in immunosuppressed OF1 mouse assessed as reduction in kidney fungal burden at 1.5 mg/kg/day, ip administered 24 hrs postinfection measured on day 4 postinfection
Scedosporium apiospermum [16] = experiment: Antifungal activity against Scedosporium apiospermum CBS 117407 infected in immunosuppressed OF1 mouse assessed as prolonged survival of mouse at 1.5 mg/kg/day, ip administered 24 hrs postinfection for 10 days measured after 20 days; type: functional, organism-based; summary of the method: as §1
Scedosporium boydii [17] = experiment: Antifungal activity against Scedosporium boydii FMR 6694 by broth dilution method; type: functional
Scedosporium apiospermum [18] = experiment: Antifungal activity against Scedosporium apiospermum IHEM 14464 by broth dilution method; type: functional

MIC [4]: 32 µg/mL (≈ 34.6 µM)
MIC (Scedosporium boydii [5]): 8 µg/mL (≈ 8.66 µM)
MIC (Scedosporium apiospermum [6]): 8 µg/mL (≈ 8.66 µM)
MIC [12]: 32 µg/mL (≈ 34.6 µM)
MIC (Scedosporium boydii [17]): 32 µg/mL (≈ 34.6 µM)
MIC (Scedosporium apiospermum [18]): 32 µg/mL (≈ 34.6 µM)
SMILES: C[C@@H]1[C@H](O)[C@@H](C)/C=C/C=C/C=C/C=C/C=C/C=C/C=C/[C@H](O[C@@H]2O[C@H](C)[C@@H](O)[C@H](N)[C@@H]2O)C[C@@H]2O[C@](O)(C[C@@H](O)C[C@@H](O)[C@H](O)CC[C@@H](O)C[C@@H](O)CC(=O)O[C@H]1C)C[C@H](O)[C@H]2C(=O)O [AMPHOTERICIN B]
Activity (Scedosporium apiospermum [1]): inactive
Activity (Scedosporium boydii [2]): inactive
Activity (Scedosporium boydii [3]): inactive
Activity [7]: inactive
Activity (Scedosporium boydii [8]): inactive
Activity (Scedosporium aurantiacum [9]): inactive
Activity [10]: inactive
Activity (Scedosporium boydii [11]): inactive
Activity (Scedosporium apiospermum [13]): inactive
Activity (Scedosporium apiospermum [14]): inactive
Activity (Scedosporium aurantiacum [15]): inactive
Activity (Scedosporium apiospermum [16]): inactive
